The list is not random: actives were taken first. Their share in the collection is about 4.5%.
TAAR1 ag – human TAAR1 agonism | activation, % at 3 µM | Q96RJ0 | CHO RD-HGA16 TAAR1, Fluo-8 calcium fluorescence; vehicle wells 0%, saturating PEA agonist 100% | hit rate 0.99% among 360,000;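 active = activation above the mean activation of all test compounds in the run plus 3 SD, cut at about 38% in these data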
Target sequence (Q96RJ0 whole entry, looked up): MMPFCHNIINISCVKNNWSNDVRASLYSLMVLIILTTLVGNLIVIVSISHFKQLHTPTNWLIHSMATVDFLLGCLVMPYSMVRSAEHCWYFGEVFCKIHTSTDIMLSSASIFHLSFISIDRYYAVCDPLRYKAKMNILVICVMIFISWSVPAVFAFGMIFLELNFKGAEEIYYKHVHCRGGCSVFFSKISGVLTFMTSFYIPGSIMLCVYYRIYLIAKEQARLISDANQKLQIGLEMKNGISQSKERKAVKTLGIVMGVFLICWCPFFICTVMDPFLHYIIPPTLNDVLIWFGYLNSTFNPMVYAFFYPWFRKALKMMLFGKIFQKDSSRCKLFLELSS
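test system = CHO RD-HGA16 cells carrying human TAAR1 plus Gα16 | schedule = 17-24 h seeding, 75 min 37 °C dye, 30 min RT | compound dosing = 3 µM single concentration | control set = DMSO and PEA EC100 | replicates = n 1 | signal = Fluo-8 fluorescence, 5 s baseline then 140 s kinetic read | measure = percent activation vs PEA EC100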
TAAR1 antag – human TAAR1 antagonism; inhibition, % at 3 µM; hit rate 1.5% among 360,000; AID 624466; CHO RD-HGA16 TAAR1, Fluo-8 calcium fluorescence, antagonist;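 active = inhibition above a per-plate cutoff, the mean inhibition of test compounds on that plate plus 3 SD, cut at about 49% in these data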;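 also: 0% = DMSO plus EC80 beta-PEA response and 100% = DMSO alone without agonist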
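System: RD-HGA16 CHO cells with stable hTAAR1 and Gα16 | Probe or stimulus: EC80 β-phenethylamine stimulus | Dosing: 3 µM, single point | Times: Dye loading 75 min at 37 °C, then 30 min room temperature | Measured by: Fluo-8 calcium-sensitive fluorescence | Read-out basis: % inhibition of agonist calcium response | Replicates: n of 1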
GPR7 antagonist – blocks human GPR7 receptor signaling. GPR7-expressing cells, fluorescence antagonist assay. inhibition, % at 4.4 µM. hit rate 1.1% among 290,000. P48145; in the data active = inhibition above about 16%, passing the limit was not always enough;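 also: cells stimulated with the agonist NPW; 0% = agonist with vehicle and 100% = vehicle without agonist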
Target sequence (P48145 whole entry, looked up): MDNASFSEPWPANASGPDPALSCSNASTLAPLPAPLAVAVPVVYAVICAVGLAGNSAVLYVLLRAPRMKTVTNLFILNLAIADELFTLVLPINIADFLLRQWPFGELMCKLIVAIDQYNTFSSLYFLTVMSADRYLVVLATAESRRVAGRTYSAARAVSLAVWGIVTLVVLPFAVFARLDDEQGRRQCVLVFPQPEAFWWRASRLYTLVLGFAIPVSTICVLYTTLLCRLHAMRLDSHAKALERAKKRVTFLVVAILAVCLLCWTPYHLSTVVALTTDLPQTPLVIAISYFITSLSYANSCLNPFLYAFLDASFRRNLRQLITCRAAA
OX1R antag-1 – blocks the human orexin 1 receptor | O43613 | CHO/OX1R cells, Fluo-8 calcium fluorescence, orexin A | inhibition, % at 5 µM | hit rate 0.43% among 330,000 | AID 434989;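 active = inhibition above its plate's threshold, mean inhibition of all tested compounds on the plate plus 3 SD, cut at about 37% in these data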;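 also: 0% = orexin A challenge wells and 100% = SB-334867-A antagonist wells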
CHO parental Ca – counter-screen for OX1R antagonists: effect in parental CHO cells; hit rate 0.63% among 330,000; parental CHO-K1, ATP-induced calcium, Fluo-8 fluorescence; AID 463079; inhibition, % at 5.6 µM;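 active = inhibition above that plate's mean sample inhibition plus 3 SD, cut at about 26% in these data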;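 also: 0% = ATP-challenged DMSO wells and 100% = DMSO wells without ATP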
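Test system: untransfected parental CHO cell line; also added: ATP stimulus; dosing: 5.6 µM, single dose; signal: calcium-sensitive Fluo-8 fluorescence; measure: percent inhibition of ATP-evoked calcium rise, normalized to controls; benchmarks: low control ATP plus DMSO, high control DMSO only; replication: one well per compound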
OX1R antag-2 – antagonists of human orexin 1 receptor (OX1R). OX1R-expressing cells, FRET antagonist read-out. inhibition, % at 6.6 µM. hit rate 1.8% among 330,000. AID 485270; in the data active = inhibition mostly above about 38%, no sharp cut-off; inactive = mostly below about 40%;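 also: 0% = agonist challenge alone and 100% = reference antagonist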
Starred values were filed as active, the others as inactive; nt = no result shown.

SMILES	TAAR1 ag	TAAR1 antag	GPR7 antagonist	OX1R antag-1	CHO parental Ca	OX1R antag-2
O=C(Nc1ccccc1Cc1ccccc1)c1ccccc1NS(=O)(=O)c1ccc(Cl)s1	4.2	33.3	18.2	28.1	23.6	77.3*
CCOc1ccccc1CNc1ncnc2ccc(-c3c(C)noc3C)cc12	2.5	36.7	nt	33.9	4.3	33.1*
[O-][n+]1c2c(c3c4non(O)c4ccc31)CCCC2	14.9	2.8	2.6	24.0	6.4	53.8*
COC(=O)Cn1c(=NC(=O)c2cc(-c3cccs3)nc3ccccc23)sc2cc(S(N)(=O)=O)ccc21	4.2	30.1	13.5	20.2	35.5*	12.1
O=C(C(=O)N1CCN(c2ccccc2F)CC1)c1ccccc1	1.8	-27.2	nt	nt	nt	nt
O=C1CCCC2=C1[C@@]1(O[C@H]3C=CC=CN23)C(=O)N(c2ccccc2)c2ccccc21	1.1	-20.6	nt	nt	nt	nt
NS(=O)(=O)c1ccc(CNC(=S)Nc2cc(S(=O)(=O)N3CCOCC3)ccc2Cl)cc1	8.1	3.7	nt	nt	nt	nt
CCC1Sc2ccc(S(=O)(=O)CCC(=O)Nc3ccc(C(=O)OC)cc3)cc2NC1=O (centres undefined)	2.4	22.5	-4.1	-22.0	100.4*	-4.3
CC(=O)c1cccc(N=c2scc(-c3ccc(S(=O)(=O)N4CCOCC4)cc3)n2CCO)c1	17.8	35.6	14.3	25.2	12.2	27.9
CCOC(=O)c1ccc(NS(=O)(=O)c2cc(C)ccc2OC)cc1	7.4	4.1	-6.3	-19.9	24.3*	8.9
O=C(NCc1ccccc1)[C@H]1CCCN1C(=O)[C@H]1CCCN1C(=O)c1ccc(Cl)cc1	0.6	-11.8	nt	nt	nt	nt
O=C(Nc1ccc(-c2csc(Nc3ccc(Cl)cc3)n2)cc1)c1ccccc1	3.9	50.7*	nt	1.9	1.3	7.2
O=C(NCc1cccc(Cl)c1)c1cccc2c(-c3cccnc3)coc12	6.1	55.3*	nt	nt	nt	nt
CSCCC(NS(=O)(=O)c1ccc(Cl)cc1)C(=O)OCC(=O)c1c(C)[nH]c2ccccc12 (centres undefined)	19.1	80.7*	12.1	79.4*	82.4*	75.8*
CCn1c(O)c(N=NC(=O)c2ccc(CSc3nncn3C)cc2)c2ccccc21	8.7	1.3	-14.3	-20.2	-16.9	70.3*
COc1ccc(C(CNC(=O)c2ccc(S(=O)(=O)Nc3ccccc3OC)cc2)N2CCCC2)cc1 (centres undefined)	11.0	11.5	nt	nt	nt	nt
COc1cc2c(c(OC)c1OC)CC(c1ccccc1)=C(c1ccccc1)CC2NC(=O)C(F)(F)F (centres undefined)	1.9	-1.8	nt	nt	nt	nt
O=C(Cc1ccccc1)Nn1c(O)c(/C=C2\C=Nc3ccccc32)sc1=S	22.3	54.3*	0.3	20.5	3.7	42.8
CCOC(=O)C1CSCCS(=O)(=O)N1Cc1cccc(F)c1 (centres undefined)	1.4	6.3	nt	nt	nt	nt
Cc1c(C(=O)O)cccc1-c1ccc(/C=N/Nc2ccc(Br)cc2)o1	22.6	58.6*	0.9	6.1	-1.6	21.5
Cc1cc(Cl)c(C)c(S(=O)(=O)Oc2ccccc2NC(=O)CCC(=O)O)c1Cl	0.9	-34.2	nt	-27.4	-3.9	7.2
COc1cc(/C=C(\C#N)c2nc3c(s2)CCCC3)ccc1O	nt	nt	3.1	94.4*	82.3*	13.8
CC(C)(C)NC(=O)c1ccc2nsnc2c1	-0.7	6.2	-6.3	6.2	-5.4	66.9*
CCCCOCC1CN(CCCC)S(=O)(=O)c2c(cccc2Sc2ccc(OC)c(OC)c2)O1 (centres undefined)	0.0	-18.9	nt	nt	nt	nt
COc1cccc(COC(=O)CSCC(=O)Nc2ccc(C)cc2)c1OC	3.8	-11.3	nt	nt	nt	nt
SMILES	TAAR1 ag	TAAR1 antag	GPR7 antagonist	OX1R antag-1	CHO parental Ca	OX1R antag-2
COC(=O)c1sc(-c2ccc(C(C)(C)C)cc2)cc1NC(=O)CSCC(=O)O	5.1	49.0*	-4.0	9.2	2.5	20.2
O=C(O)c1ccc([N+](=O)[O-])cc1	15.4	-15.3	nt	nt	nt	nt
O=C(NNC(=O)c1ccccc1OCc1ccccc1)c1ccccc1F	4.5	7.1	-7.1	-25.5	-12.6	-4.9
CC(C)[C@H](NC(=O)[C@H](C)NC(=O)OC(C)(C)C)C(=O)N1CCC2CCN(Cc3ccccc3)CC21 (some centres undefined)	0.0	-18.1	nt	nt	nt	nt
CC(C)N(C(=O)COC(=O)c1cccc(S(=O)(=O)N2CC3(C)CC2CC(C)(C)C3)c1)C(C)C (centres undefined)	-0.1	-5.7	nt	nt	nt	nt
CCOC(=O)C1=C(COC(=O)c2ncc(Cl)c(Cl)c2Cl)NC(=O)NC1C (centres undefined)	3.4	-1.8	nt	-26.4	-14.2	6.0
O=C(NCCCN1CCCC1=O)C1CCN(S(=O)(=O)c2ccc(Cl)cc2)CC1	0.7	6.7	nt	-23.6	-6.7	4.0
COc1ccc2nc3ccccc3nc2c1N	0.3	-11.8	5.1	-16.8	-20.3	54.6*
CC1(C(=O)NCc2ccccc2)CCC(=O)N1CCCn1ccnc1 (centres undefined)	0.1	1.0	nt	nt	nt	nt
CC1CCN(c2ccc3c(c2)S(=O)(=O)c2cccc(C(=O)O)c2C3=O)CC1	5.8	18.8	nt	-1.8	11.7	8.4
O=[N+]([O-])c1cncc([N+](=O)[O-])c1Nc1cccc(O)c1	1.7	-7.8	10.3	3.8	-6.0	56.4*
COc1cc(SC#N)ccc1N=Cc1c(C)[nH]n(-c2ccc(C)c(C)c2)c1=O	-0.8	87.3*	0.3	96.3*	96.2*	-2.9
CCC(=O)Nc1ccc2c(c1)C(=O)N(C)C2=O	3.2	-9.9	1.6	-22.6	1.5	24.0
CC1CCCN(c2cccc3c2S(=O)(=O)N(Cc2cccc(Cl)c2)[C@@H](C)[C@H](c2ccccc2)O3)C1 (some centres undefined)	1.9	-2.0	nt	nt	nt	nt
O=C(N/N=C/c1ccc([N+](=O)[O-])cc1)c1cc(C2CC2)[nH]n1	2.9	-32.6	-8.8	-11.5	-2.0	67.8*
CC1=C(C(=O)N2CCOCC2)CC(CC(=O)NCCc2ccccn2)C(=O)N1Cc1ccc(F)cc1 (centres undefined)	5.4	-12.9	nt	nt	nt	nt
CCNC(=O)C1CCCN(C(=O)c2ccc(OC)c(OC)c2)CC1 (centres undefined)	1.7	-29.9	nt	nt	nt	nt
O=C(O/N=C\c1ccc(N2CCCCC2)c([N+](=O)[O-])c1)c1cccc(C(F)(F)F)c1	-2.5	10.0	-10.2	-13.8	-8.8	6.2
Nc1ncc(Br)cc1S(=O)(=O)Nc1cc(C(F)(F)F)cc(C(F)(F)F)c1	4.2	-27.7	20.1	24.6	25.1	84.9*
NS(=O)(=O)c1ccc(CCNC(=O)COC(=O)CCSc2ccc(Cl)cc2)cc1	7.4	22.2	-8.8	-1.8	-0.8	4.9
O=C(Nc1ccc2c(c1)OCO2)c1cnn2cccnc12	10.2	-5.6	17.2*	0.8	-2.5	-1.1
C[C@@H](C(=O)NCc1ccccn1)[C@H]1C[C@]1(C)[C@H](NC(=O)OCc1ccccc1)c1ccccc1	15.6	49.1*	1.7	-22.5	-25.1	21.0
Cc1sc2ncnc(NCCc3ccc(S(N)(=O)=O)cc3)c2c1C	6.1	24.4	19.0	20.1	52.7*	37.2

Screening data from PubChem.
